Assays:
[1] = system: mouse opioid μ receptor expressed in CHO cell lines; assay: In vitro competitive radioligand binding assay, MOR; conditions: ratio of Ki values
How it was run: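 CHO membranes (30 μg) expressing mouse μ or κ, or human δ, opioid receptor were incubated with radioligand and varied test compound in TME (pH 7.4) for 1.5 h at 30 °C, then filtered. Nonspecific binding was defined with 5 μM naltrexone, U50,488 or SNC80.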

[2] = target: human δ opioid receptor expressed in CHO cell lines (Homo sapiens, UniProt P41143); assay: In vitro competitive radioligand binding assay, DOR; conditions: ratio of Ki values
[3] = target: DOR (DOR-CHO membrane protein) (Homo sapiens, UniProt P41143); assay: DOR [35S]-GTPγS functional assay; assay type: biochemical
patients = conditions: long-term study; cited from earlier work
gastrointestinal transit = conditions: MNTX intraperitoneally, morphine 5 mg/kg s.c.; cited from earlier work
male Swiss Webster mice = assay: Carmine red dye assay; assay type: in vivo, mouse; conditions: test compound 10 mg/kg oral gavage, morphine 5 mg/kg
How it was run: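 Male Swiss Webster mice (5–8 wk, 25–35 g), 5–6 per group, housed singly. Test compound 10 mg/kg or vehicle given p.o. 5 min before morphine 5 mg/kg injection. Twenty min after morphine, 0.2 mL 6% carmine red in 0.5% CMC/ddH₂O given p.o. Time to first red pellet recorded, 6 h cut-off. One-way ANOVA with corrected Dunnett test.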

[4] = male rats, after oral administration; cited from earlier work
CYP3A4 = conditions: cited from earlier work

human δ opioid receptor expressed in CHO cell lines, sequence (P41143 whole entry): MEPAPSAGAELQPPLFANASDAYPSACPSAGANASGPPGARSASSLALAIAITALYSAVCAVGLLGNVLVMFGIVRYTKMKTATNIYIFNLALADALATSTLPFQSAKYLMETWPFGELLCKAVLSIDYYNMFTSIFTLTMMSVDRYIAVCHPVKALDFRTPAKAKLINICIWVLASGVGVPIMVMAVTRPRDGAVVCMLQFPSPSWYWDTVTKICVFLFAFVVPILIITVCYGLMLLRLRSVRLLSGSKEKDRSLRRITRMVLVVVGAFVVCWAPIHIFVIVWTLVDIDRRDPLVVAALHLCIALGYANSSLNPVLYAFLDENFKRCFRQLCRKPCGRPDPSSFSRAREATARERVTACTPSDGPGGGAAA
DOR (DOR-CHO membrane protein), sequence (P41143 whole entry): as above

Compound: O=C(Cc1cc[nH]n1)N[C@H]1CC[C@@]2(O)[C@H]3Cc4ccc(O)c5c4[C@@]2(CCN3CC2CC2)[C@H]1O5 [Compound 2, 17-Cyclopropylmethyl-3,14β-dihydroxy-4,5α-epoxy-6α-(3′-pyrazolylacetamido)morphinan]
- selectivity for the MOR over both the KOR and DOR [1]: at least a hundred-fold

Compound: O=C(Cc1cn[nH]c1)N[C@H]1CC[C@@]2(O)[C@H]3Cc4ccc(O)c5c4[C@@]2(CCN3CC2CC2)[C@H]1O5 [Compound 5, 17-Cyclopropylmethyl-3,14β-dihydroxy-4,5α-epoxy-6α-(4′-pyrazolylacetamido)morphinan]
- selectivity for the MOR over both the KOR and DOR [1]: at least a hundred-fold

Compound: O=C(Cc1cc[nH]n1)N[C@@H]1CC[C@@]2(O)[C@H]3Cc4ccc(O)c5c4[C@@]2(CCN3CC2CC2)[C@H]1O5 [Compound 14, 17-Cyclopropylmethyl-3,14β-d/hydroxy-4,5α-epoxy-6β-(3′-pyrazolylacetamldo)morphinan]
- δ/μ selectivity [2]: hundreds-fold

Compound: O=C(CCc1cc[nH]n1)N[C@@H]1CC[C@@]2(O)[C@H]3Cc4ccc(O)c5c4[C@@]2(CCN3CC2CC2)[C@H]1O5 [Compound 15]
- δ/μ selectivity [2]: hundreds-fold

Compound: O=C(N[C@@H]1CC[C@@]2(O)[C@H]3Cc4ccc(O)c5c4[C@@]2(CCN3CC2CC2)[C@H]1O5)c1cnc[nH]1 [Compound 19, 17-Cyclopropylmethyl-3,14β-dlhydroxy-4,5α-epoxy-6β-(5′-imldazolylcarboxamldo)morphinan]
- EC50 [3]: 19.1 ± 5.91 nM

Compound: O=C(N[C@@H]1CC[C@@]2(O)[C@H]3Cc4ccc(O)c5c4[C@@]2(CCN3CC2CC2)[C@H]1O5)c1ncc[nH]1 [Compound 22, 17-Cyclopropylmethyl-3,14β-dihydroxy-4,5α-epoxy-6β-(2′-imidazolylcarboxamido)morphinan]
- δ/μ selectivity [2]: hundreds-fold

Compound: O=C(Cc1ncc[nH]1)N[C@@H]1CC[C@@]2(O)[C@H]3Cc4ccc(O)c5c4[C@@]2(CCN3CC2CC2)[C@H]1O5 [Compound 23, 17-Cyclopropylmethyl-3,14β-dihydroxy-4,5α-epoxy-6β-(2′-imidazolylacetamido)morphinan]
- δ/μ selectivity [2]: hundreds-fold

Compound: C[N@+]1(CC2CC2)CC[C@]23c4c5ccc(O)c4O[C@H]2C(=O)CC[C@@]3(O)[C@H]1C5 [MNTX, methylnaltrexone]
- cardiac-related adverse event, share of patients (patients): less than 1%
- block of the antitransit effects of morphine (gastrointestinal transit): effective
- reversal of the inhibitory effects of morphine on GI motility (male Swiss Webster mice): no blockage was observed
- oral bioavailability [4]: < 1%

Compound: CC(C)(NC(=O)C1=C(O)[C@@H]2Oc3c(O)ccc4c3[C@@]23CCN(CC2CC2)[C@H](C4)[C@]3(O)C1)c1nc(-c2ccccc2)no1 [naldemedine]
- substrate of CYP3A4 (CYP3A4): substrates

Compound: C=CCN1CC[C@]23c4c5ccc(O)c4O[C@H]2[C@@H](OCCOCCOCCOCCOCCOCCOCCOC)CC[C@@]3(O)[C@H]1C5 [naloxegol]
- substrate of CYP3A4 (CYP3A4): substrates

— publication PMC10546485 (Journal of medicinal chemistry, 2022)
